Experimental findings from PubChem BioAssay AID1325 (NMMLSC, 2008) are described below.

Each structure is given as a SMILES string. The campaign covered roughly 190,000 compounds. About 200 (0.11%) were called active. The entries come from a sample that favours actives as a whole. Values without a mark were called inactive.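 Rule for the calls: active = inhibition above 80%; inactive = the rest.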

Chain of Broad substrate specificity ATP-binding cassette transporter ABCG2 (Homo sapiens) (Q9UNQ0 whole entry, looked up): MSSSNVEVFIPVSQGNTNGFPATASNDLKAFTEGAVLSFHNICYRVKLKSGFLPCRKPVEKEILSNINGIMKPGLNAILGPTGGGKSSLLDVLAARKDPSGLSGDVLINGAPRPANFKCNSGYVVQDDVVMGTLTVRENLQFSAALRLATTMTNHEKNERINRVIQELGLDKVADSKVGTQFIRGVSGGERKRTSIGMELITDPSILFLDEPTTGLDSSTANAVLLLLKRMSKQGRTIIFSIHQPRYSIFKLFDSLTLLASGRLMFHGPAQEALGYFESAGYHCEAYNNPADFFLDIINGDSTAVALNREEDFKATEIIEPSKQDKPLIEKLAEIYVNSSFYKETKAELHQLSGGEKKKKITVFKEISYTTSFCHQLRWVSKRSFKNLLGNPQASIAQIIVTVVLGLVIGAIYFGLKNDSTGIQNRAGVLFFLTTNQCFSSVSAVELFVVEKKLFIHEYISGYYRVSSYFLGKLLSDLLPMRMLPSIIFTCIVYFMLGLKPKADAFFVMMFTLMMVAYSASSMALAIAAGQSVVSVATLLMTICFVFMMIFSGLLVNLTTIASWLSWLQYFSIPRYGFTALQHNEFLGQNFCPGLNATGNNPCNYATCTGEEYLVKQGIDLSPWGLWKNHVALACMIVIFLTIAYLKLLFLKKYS

In this assay the target is Broad substrate specificity ATP-binding cassette transporter ABCG2 (Homo sapiens) (UniProt Q9UNQ0). The assay can be described thus: blockers of JC-1 export by ABCG2 – multiplex with ABCB1, IgMXP3 cells, flow cytometry, primary screen (AID 1325).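 Note: 0% = DMSO and 100% = nicardipine control wells.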 As to conditions: JC-1 efflux, at 6.6 µM, active compounds read high. In outline:
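Times: 10 min at 25 °C | Test system: Two drug-resistant human cell lines, ABCG2 and ABCB1 | Quantity: 3 million cells/mL final, two lines in 1:1 ratio | Signal: Flow cytometry, 530 nm JC-1 signal | Dosing: Compound at 6.6 µM | Controls: Nicardipine and DMSO wells | Reagent: JC-1 as fluorescent efflux pump substrate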
The term inhibition denotes the relative decrease from the control value, in per cent. With `N#CC1(C#N)C(C(=O)C23CC4CC(CC(C4)C2)C3)C12CCOCC2` (configuration not stated), the inhibition was -1.02%.

Turning to `Cc1ccccc1N/C(SCc1ccc(Cl)cc1)=C(/C#N)C(N)=O`, the inhibition was 9.99%. Take `Cc1ccc(SCCC(=O)NC(C(C)C)C(C)C)cc1`: the inhibition is 29.5%. In the case of `CNC(=O)c1ccsc1NC(=O)c1ccc(S(=O)(=O)N2CCc3ccccc32)cc1` it was 0.15%; in that of `Cc1cc(C(=O)COC(=O)c2cccs2)c(C)n1-c1c(C)n(C)n(-c2ccccc2)c1=O`, 1.17%; in that of `CC(C)CNC(=O)C(=O)NCc1ccccc1`, 7.35%. Consider `O=[N+]([O-])c1ccc2[nH]c3c(c2c1)CCCC3O` (configuration not stated), for which the inhibition is 14.8%. Turning to `COc1ccc(CN2CCCC(C(=O)c3ccc(Cl)cc3)C2)cc1Cn1cncn1` (configuration not stated), the inhibition is 2.66%. As to `C#CCOCCOCCOCCNc1nc(N2CCN(C(=O)[C@H](Cc3ccc(O)cc3)n3cc(C(N)CC(C)C)nn3)CC2)nc(N2CCN(C(=O)[C@H](CCC(=O)O)n3cc(C(N)[C@H](C)CC)nn3)CC2)n1` (some centres not stated), the inhibition was -1.91%. As for `CCCCn1c(=O)c(CCC(=O)OCC(=O)Nc2ccc(C)c(Cl)c2)nc2ccccc21`, the inhibition is 2.45%. Take `Cc1ccc(O)c(NC(=S)NC(=O)COc2ccc(Br)cc2)c1`: the inhibition is 3.88%. In the case of `CN(C)c1ccc(/C=N/Nc2cc(N3CCOCC3)nc(N3CCOCC3)n2)cc1` it was 5.63%; in that of `COc1ccc(CC(=O)NCc2nnc(SCC(=O)Nc3nccs3)n2C)cc1`, 0.7%; in that of `Cc1cccc(N2C(=O)SC(SC(=Nc3ccccc3)Nc3ccccc3)C2=O)c1` (configuration not stated), 0.89%. As for `O=C1NC(c2ccc(-c3ccccc3[N+](=O)[O-])o2)C(C(=O)c2ccc(Cl)cc2)C(O)(C(F)(F)F)N1` (configuration not stated), the inhibition was 14.6%. With `Cc1ccc(C)c(NS(=O)(=O)c2ccc(OCC(=O)NCc3cccnc3)cc2)c1`, the inhibition is 0.12%. As to `CCN(C(=O)COC(=O)/C=C/c1nc2ccccc2s1)C1CCS(=O)(=O)C1` (configuration not stated), the inhibition is 1.28%.

On to `O=C(Cc1c[nH]c2ccccc12)N/N=C/c1cccc(F)c1`, for which the inhibition was 88.7% (active). For `CCN(C(=O)Cc1nc(N)n[nH]1)C1(C(=O)Nc2ccccc2)CCCCC1`, the inhibition was 2.7%.

In the case of `Cc1ccc2c(CC(=O)NCc3cccs3)coc2c1`, the inhibition was 9.43%. On to `CCCC(=O)NC(=S)Nc1ccc(CN2CCOCC2)cc1`, for which the inhibition is 1.31%. As for `CN1CCCN(C(=O)C2CCCCC2)CC1`, the inhibition was 3.74%. As for `COc1ccc(Cl)cc1NC(=O)CNc1ccccc1F`, the inhibition is 28.9%. In the case of `O=C(c1ccc(-c2ccccc2)cc1)C1CCCN(C(=O)c2cncs2)C1` (configuration not stated) it was 3.81%. As for `COc1cccc2cc(/C(C)=N/NC(=O)c3ccco3)oc12`, the inhibition is 6.63%. Regarding `CC(C)N(C)C(=O)CCc1nnc(CCc2c[nH]c3ccccc23)o1`, the inhibition was 5.03%. For the molecule `Cc1ccc(NS(=O)(=O)c2cccs2)cc1S(=O)(=O)N1CCCCCC1`, the inhibition was 0.74%. In the case of `CCOC(=O)C1=C(CC)OC(N)=C(C#N)C1c1ccc(F)cc1F` (configuration not stated) it was -0.41%. In the case of `CN(/C(=N/S(=O)(=O)c1cccs1)c1ccccc1)c1ccc(O)cc1` it was 0.46%; in that of `Cc1ccc(NC(=O)NC(=O)CSc2nnc(-c3ccc(OC(F)F)cc3)n2N)c(C)c1`, 4.7%; in that of `O=C(NC1CC1)C1CCCN(C(=O)NC2CCCCC2)C1` (configuration not stated), 6.29%. Regarding `CCN(C(=O)CSc1nnc2ccccn12)C1CCS(=O)(=O)C1` (configuration not stated), the inhibition was 6.4%. In the case of `Nn1c(SCC(=O)Nc2nccs2)nncc1=O` it was 0.11%; in that of `CCc1ccc(Oc2nc([N+](=O)[O-])nn2C)cc1`, 1.08%; in that of `CCSc1sc(CC)cc1C=O`, 3.95%. On to `CC(=O)Nc1sc2c(c1C(c1cccc(F)c1)N1CCN(CCO)CC1)CCCC2` (configuration not stated), for which the inhibition was -0.02%.

For `CN(C)c1nnnn1-c1ccc(Cl)cc1`, the inhibition is 1.39%. In the case of `COc1ccc(CNC(=O)CN(Cc2ccc(Cl)cc2)S(C)(=O)=O)cc1` it was 3.97%; in that of `Clc1ncn(CCOc2ccccc2)c1Cl`, 1.15%. Consider `O=S(=O)(Nc1ccccn1)c1cccc(S(=O)(=O)c2ccc(Cl)cc2)c1`, for which the inhibition was -0.57%.

Take `COc1ccc(-c2[nH]ncc2CN(Cc2nccn2C)C(C)C)cc1F`: the inhibition is 3.43%. Consider `C=CCc1cccc2cc(C(=O)Nc3ccc(NC(C)=O)cc3)c(=O)oc12`, for which the inhibition is 0.59%. In the case of `O=C(Nc1ccc(Br)c2cccnc12)c1ccc(Cn2cc([N+](=O)[O-])cn2)o1`, the inhibition was 1.01%. `Cc1ccc(C(=O)COC(=O)c2cccc(N3C(=O)c4c(C)nc5ccccc5c4C3=O)c2)cc1C`: the inhibition is 15.3%. In the case of `COc1ccccc1NC(=O)c1c(Br)cnn1C`, the inhibition was 9.25%.

As to `Cc1cc(NC(=O)CSc2nc3cc(Cl)ccc3c(=O)n2Cc2ccco2)no1`, the inhibition is 5.22%.

For the molecule `CCOC(=O)c1sc(=NC(=O)/C=C/c2cccs2)n(C)c1C`, the inhibition is 2.28%. In the case of `O=C(CSc1ccc(-c2ccco2)nn1)NCc1ccc2c(c1)OCO2` it was 0.73%; in that of `COCCNC(=O)CCCn1c(=O)c2ccccc2n(Cc2cccc([N+](=O)[O-])c2)c1=O`, 3.38%.

As for `Cc1ccc2sc(NNC(=O)c3ccc4c(c3)OCCO4)nc2c1C`, the inhibition is 0%. On to `CC(C)C(c1nnnn1C(C)(C)C)N1CCN(Cc2cccnc2)CC1` (configuration not stated), for which the inhibition is 1.7%. In the case of `O=C(Nc1ccc(C(=O)O)cc1)/C(=C/c1ccc([N+](=O)[O-])cc1)NC(=O)c1ccccc1` it was 2.36%.
